Data as given in ChEMBL document CHEMBL1125234, “Novel pyrrolo[2,3-d]pyrimidine antifolates: synthesis and antitumor activities” (J Med Chem, 1991).
≈ marks a conversion by molar mass, not a printed value.

How the values were obtained:
[1] = In vitro growth inhibitory activity against KB human epidermoid carcinoma cells.; type: functional
Outline: (§1)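 Cells seeded at 1 × 10^4 cells/mL in 96-well plates, MEM with 10% fetal calf serum, 37 °C, 5% CO₂, 24 h. Antifolate added in 10% MEM at final 0.15-80 ng/mL, then culture continued 72 h at 37 °C. Cell number estimated by MTT; IC50 taken as concentration giving 50% growth inhibition. Means ± SE of three experiments.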

A549 = assay: In vitro growth inhibitory activity against A549 human nonsmall cell lung carcinoma cells.; type: functional, cell-based; outline: as §1

| IC50 (A549) | Compound | IC50 [1] |
| --- | --- | --- |
| 2.3 ng/mL (≈ 5.06 nM) | CC(CCc1c[nH]c2nc(N)nc(N)c12)c1ccc(C(=O)N[C@H](CCC(=O)O)C(=O)O)cc1 (stereo not given in full) | 0.59 ng/mL (≈ 1.3 nM) |
| 1.6 ng/mL (≈ 3.5 nM) | CC(CCC1CNc2nc(N)nc(N)c21)c1ccc(C(=O)N[C@H](CCC(=O)O)C(=O)O)cc1 (stereo not given in full) | 0.3 ng/mL (≈ 0.657 nM) |
| 35 ng/mL (≈ 77 nM) | CN(Cc1cnc2nc(N)nc(N)c2n1)c1ccc(C(=O)N[C@@H](CCC(=O)O)C(=O)O)cc1 [METHOTREXATE] | 5.02 ng/mL (≈ 11 nM) |
| 4.5 ng/mL (≈ 10.2 nM) | Nc1nc(N)c2c(CCCc3ccc(C(=O)N[C@H](CCC(=O)O)C(=O)O)cc3)c[nH]c2n1 | 0.27 ng/mL (≈ 0.613 nM) |
| 4.9 ng/mL (≈ 11.1 nM) | Nc1nc(N)c2c(n1)NCC2CCCc1ccc(C(=O)N[C@H](CCC(=O)O)C(=O)O)cc1 (stereo not given in full) | 0.49 ng/mL (≈ 1.11 nM) |
